Converted amounts (≈) assume the structure as drawn.
Experiments:
Candida albicans [1] = assay: Minimum inhibitory concentration to inhibit 90% of the isolates; type: functional, Fungi
Summary of the method: (§1)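 Broth microdilution per NCCLS document against 20 C. albicans strains. […] MIC is reported in µg/mL as the arithmetic mean ± SD. MIC50 and MIC90 are the MICs at which 50% and 90% of isolates are inhibited. C. parapsilosis ATCC22019 was run as the QC strain.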

Candida parapsilosis [2] = assay: Antifungal activity to inhibit Candida parapsilosis ATCC 22019; type: functional, Fungi; conditions: Lodderomyces parapsilosis
Candida albicans [3] = assay: Antifungal activity to cause 99% reduction of surviving cells range is equal to 32-128; type: functional, Fungi
Candida parapsilosis [4] = assay: Minimum inhibitory concentration to inhibit Candida parapsilosis ATCC 22019; type: functional, Fungi; conditions: Lodderomyces parapsilosis; summary of the method: as §1
Candida albicans [5] = assay: Minimum inhibitory concentration to inhibit Candida Albicans strain range is equal to 4-64; type: functional, Fungi; summary of the method: as §1
Candida albicans [6] = assay: Antifungal activity to cause 99% reduction of surviving cells in 50% isolates; type: functional, Fungi
Candida albicans [7] = assay: Antifungal activity to cause 99% reduction of surviving cells in 90% isolates; type: functional, Fungi
K562 = assay: Cytotoxicity to reduce chronic myeloid leukemia K 562 cells; type: functional; conditions: Homo sapiens
Summary of the method: (§2)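 CC50 is the concentration in µM that reduces viability of human histiocytic lymphoma U937 or chronic myeloid leukemia K562 cells by 50%.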

U-937 = assay: Cytotoxicity to reduce human histolytic lymphoma U937 cells; type: functional; summary of the method: as §2
Candida albicans [8] = assay: Minimum inhibitory concentration to inhibit 50% of the isolates
Candida albicans [9] = assay: Antifungal activity to cause 99% reduction of surviving cells; type: functional, Fungi
Candida albicans [10] = assay: Minimum inhibitory concentration to inhibit Candida albicans strain range is equal to 0.125-64; type: functional, Fungi
Candida albicans [11] = assay: Minimum inhibitory concentration to inhibit 50% of the isolates; type: functional, Fungi; summary of the method: as §1
Candida albicans [12] = assay: Antifungal activity to cause 99% reduction of surviving cells range is equal to 4-32; type: functional, Fungi
Candida albicans [13] = assay: Minimum inhibitory concentration to inhibit Candida albicans strain range is equal to 1-8; type: functional, Fungi; summary of the method: as §1
Candida albicans [14] = assay: Antifungal activity to cause 99% reduction of surviving cells range is equal to 2-32; type: functional, Fungi
Candida albicans [15] = assay: Antifungal activity to cause 99% reduction of surviving cells range is equal to 8-32; type: functional, Fungi
Candida albicans [16] = assay: Minimum inhibitory concentration to inhibit Candida albicans strain range is equal to 2-8; type: functional, Fungi; summary of the method: as §1
Candida albicans [17] = assay: Antifungal activity to cause 99% reduction of surviving cells range is equal to 64-128; type: functional, Fungi
Candida albicans [18] = assay: Minimum inhibitory concentration to inhibit Candida albicans strain range is equal to 32-128; type: functional, Fungi
Candida albicans [19] = assay: Minimum inhibitory concentration to inhibit Candida albicans strain range is equal to 16-128; type: functional, Fungi; summary of the method: as §1
Candida albicans [20] = assay: Antifungal activity to cause 99% reduction of surviving cells range is equal to 2-16; type: functional, Fungi
Candida albicans [21] = assay: Minimum inhibitory concentration to inhibit Candida albicans strain range is equal to 1-4; type: functional, Fungi; summary of the method: as §1
Candida albicans [22] = assay: Antifungal activity to cause 99% reduction of surviving cells range is equal to 16-128; type: functional, Fungi
Candida albicans [23] = assay: Minimum inhibitory concentration to inhibit Candida albicans strain range is equal to 8-64; type: functional, Fungi; summary of the method: as §1
Candida albicans [24] = assay: Minimum inhibitory concentration to inhibit Candida albicans strain range is equal to 2-16; type: functional, Fungi
Candida albicans [25] = assay: Antifungal activity to cause 99% reduction of surviving cells range is equal to 1-8; type: functional, Fungi
Candida albicans [26] = assay: Minimum inhibitory concentration to inhibit Candida albicans strain range is equal to 0.5-4; type: functional, Fungi; summary of the method: as §1
Candida albicans [27] = assay: Antifungal activity to cause 99% reduction of surviving cells range is equal to 8-16; type: functional, Fungi
Candida albicans [28] = assay: Antifungal activity to cause 99% reduction of surviving cells range is equal to 4-16; type: functional, Fungi

| Compound | MIC90 (Candida albicans [1]) | MFC (Candida parapsilosis [2]) | MIC (Candida parapsilosis [4]) | MFC50 (Candida albicans [6]) | MFC90 (Candida albicans [7]) | CC50 (K562) | CC50 (U-937) | MIC50 (Candida albicans [11]) | also measured |
| --- | --- | --- | --- | --- | --- | --- | --- | --- | --- |
| Fc1ccc(OC(CCn2ccnc2)c2ccccc2)c(F)c1 (stereo unspecified) | 64 µg/mL (≈ 204 µM) | 32 µg/mL (≈ 102 µM) | 8 µg/mL (≈ 25.5 µM) | 64 µg/mL (≈ 204 µM) | 128 µg/mL (≈ 407 µM) | 298 µM | 219 µM | – | MFC (Candida albicans [3]): < 128 µg/mL; MIC (Candida albicans [5]): < 64 µg/mL; MIC50 (Candida albicans [8]): 32 µg/mL (≈ 102 µM) |
| OC(Cn1cncn1)(Cn1cncn1)c1ccc(F)cc1F [FLUCONAZOLE] | 64 µg/mL (≈ 209 µM) | 8 µg/mL (≈ 26.1 µM) | 0.5 µg/mL (≈ 1.63 µM) | – | – | 385 µM | 316 µM | 2 µg/mL (≈ 6.53 µM) | MFC (Candida albicans [9]): > 64 µg/mL; MIC (Candida albicans [10]): < 64 µg/mL |
| Clc1ccc(COC(Cn2ccnc2)c2ccc(Cl)cc2Cl)c(Cl)c1 (stereo unspecified) [MICONAZOLE] | 4 µg/mL (≈ 9.61 µM) | 0.5 µg/mL (≈ 1.2 µM) | 1 µg/mL (≈ 2.4 µM) | 8 µg/mL (≈ 19.2 µM) | 16 µg/mL (≈ 38.4 µM) | 39.3 µM | 40 µM | 4 µg/mL (≈ 9.61 µM) | MFC (Candida albicans [12]): < 32 µg/mL; MIC (Candida albicans [13]): < 8 µg/mL |
| Clc1ccc(OC(CCn2ccnc2)c2ccccc2)cc1 (stereo unspecified) | 4 µg/mL (≈ 12.8 µM) | 32 µg/mL (≈ 102 µM) | 4 µg/mL (≈ 12.8 µM) | 4 µg/mL (≈ 12.8 µM) | 16 µg/mL (≈ 51.2 µM) | 221 µM | 84.9 µM | 2 µg/mL (≈ 6.39 µM) | MFC (Candida albicans [14]): < 32 µg/mL; MIC (Candida albicans [13]): < 8 µg/mL |
| Clc1ccc(COC(Cn2ccnc2)c2ccc(Cl)cc2Cl)cc1 (stereo unspecified) [ECONAZOLE] | 8 µg/mL (≈ 21 µM) | 2 µg/mL (≈ 5.24 µM) | 2 µg/mL (≈ 5.24 µM) | 16 µg/mL (≈ 41.9 µM) | 32 µg/mL (≈ 83.8 µM) | 54.7 µM | 60 µM | 4 µg/mL (≈ 10.5 µM) | MFC (Candida albicans [15]): < 32 µg/mL; MIC (Candida albicans [16]): < 8 µg/mL |
| CNCCC(Oc1ccc(C(F)(F)F)cc1)c1ccccc1 (stereo unspecified) [FLUOXETINE] | 128 µg/mL (≈ 414 µM) | 64 µg/mL (≈ 207 µM) | 8 µg/mL (≈ 25.9 µM) | – | – | 25 µM | 33.3 µM | 64 µg/mL (≈ 207 µM) | MFC (Candida albicans [17]): < 128 µg/mL; MIC (Candida albicans [18]): < 128 µg/mL |
| FC(F)(F)c1ccc(OC(CCn2ccnc2)c2ccccc2)cc1 (stereo unspecified) | 128 µg/mL (≈ 370 µM) | 16 µg/mL (≈ 46.2 µM) | 4 µg/mL (≈ 11.5 µM) | 64 µg/mL (≈ 185 µM) | 128 µg/mL (≈ 370 µM) | 71 µM | 86 µM | 64 µg/mL (≈ 185 µM) | MFC (Candida albicans [3]): < 128 µg/mL; MIC (Candida albicans [19]): < 128 µg/mL |
| Cc1ccc(C(CCn2ccnc2)Oc2ccc(Cl)cc2Cl)cc1 (stereo unspecified) | 8 µg/mL (≈ 22.1 µM) | 4 µg/mL (≈ 11.1 µM) | 1 µg/mL (≈ 2.77 µM) | 4 µg/mL (≈ 11.1 µM) | 16 µg/mL (≈ 44.3 µM) | 31.4 µM | 40 µM | 2 µg/mL (≈ 5.54 µM) | MFC (Candida albicans [20]): < 16 µg/mL; MIC (Candida albicans [21]): < 4 µg/mL |
| O=[N+]([O-])c1ccc(OC(CCn2ccnc2)c2ccccc2)cc1 (stereo unspecified) | 32 µg/mL (≈ 99 µM) | 32 µg/mL (≈ 99 µM) | – | 32 µg/mL (≈ 99 µM) | >128 µg/mL | 102 µM | 97.2 µM | 32 µg/mL (≈ 99 µM) | MIC (Candida parapsilosis [2]): 4 µg/mL (≈ 12.4 µM); MFC (Candida albicans [22]): < 128 µg/mL; MIC (Candida albicans [23]): < 64 µg/mL |
| CC(=O)N1CCN(c2ccc(OC[C@H]3CO[C@](Cn4ccnc4)(c4ccc(Cl)cc4Cl)O3)cc2)CC1 [KETOCONAZOLE] | 8 µg/mL (≈ 15.1 µM) | 0.5 µg/mL (≈ 0.941 µM) | 0.06 µg/mL (≈ 0.113 µM) | 16 µg/mL (≈ 30.1 µM) | 32 µg/mL (≈ 60.2 µM) | 61.7 µM | 70 µM | 4 µg/mL (≈ 7.53 µM) | MFC (Candida albicans [15]): < 32 µg/mL; MIC (Candida albicans [24]): < 16 µg/mL |
| Clc1ccc(C(CCn2ccnc2)Oc2ccc(Cl)cc2Cl)cc1 (stereo unspecified) | 4 µg/mL (≈ 10.5 µM) | 8 µg/mL (≈ 21 µM) | 0.5 µg/mL (≈ 1.31 µM) | 4 µg/mL (≈ 10.5 µM) | 4 µg/mL (≈ 10.5 µM) | 54 µM | 61 µM | 2 µg/mL (≈ 5.24 µM) | MFC (Candida albicans [25]): < 8 µg/mL; MIC (Candida albicans [26]): < 4 µg/mL |
| Cc1ccc(OC(CCn2ccnc2)c2ccccc2)cc1 (stereo unspecified) | 16 µg/mL (≈ 54.7 µM) | 16 µg/mL (≈ 54.7 µM) | 2 µg/mL (≈ 6.84 µM) | 16 µg/mL (≈ 54.7 µM) | 16 µg/mL (≈ 54.7 µM) | 95.9 µM | 141 µM | 8 µg/mL (≈ 27.4 µM) | MFC (Candida albicans [27]): < 16 µg/mL; MIC (Candida albicans [19]): 16 µg/mL (≈ 54.7 µM) |
| Clc1ccc(OC(CCn2ccnc2)c2ccccc2)c(Cl)c1 (stereo unspecified) | 8 µg/mL (≈ 23 µM) | 8 µg/mL (≈ 23 µM) | 2 µg/mL (≈ 5.76 µM) | 8 µg/mL (≈ 23 µM) | 8 µg/mL (≈ 23 µM) | 96.7 µM | 56.5 µM | 4 µg/mL (≈ 11.5 µM) | MFC (Candida albicans [28]): < 16 µg/mL; MIC (Candida albicans [13]): < 8 µg/mL |
| Fc1ccc(C(CCn2ccnc2)Oc2ccc(Cl)cc2Cl)cc1 (stereo unspecified) | 4 µg/mL (≈ 11 µM) | 4 µg/mL (≈ 11 µM) | 0.5 µg/mL (≈ 1.37 µM) | 8 µg/mL (≈ 21.9 µM) | 8 µg/mL (≈ 21.9 µM) | 33.5 µM | 43.3 µM | 2 µg/mL (≈ 5.48 µM) | MFC (Candida albicans [20]): < 16 µg/mL; MIC (Candida albicans [26]): < 4 µg/mL |

Source: ChEMBL document CHEMBL1138657 (2004)
